Assay results: ChEMBL document CHEMBL3992522, “Antileishmanial Activity of Pyrazolopyridine Derivatives and Their Potential as an Adjunct Therapy with Miltefosine” (J Med Chem, 2017)
The source made the active and inactive calls. No cut-off for these calls is given here.

Legend:
Type in all cases: functional
[1] = system: Leishmania donovani; assay: Antileishmanial activity against Leishmania donovani MHOM/IN/80/DD8 promastigote forms harboring luciferase gene at 50 uM after 72 hrs by Steady-Glo reagent based luminescence assay relative to control; settings: MHOM/IN/80/DD8, 72 h, read-out: GI
In short: (§1)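 Exponential-phase Dd8-Luc promastigotes at 1×10^6/mL in M199 with 10% FBS, 24 °C, given 50 and 25 µM for 72 h. Vehicle 0.1% DMSO. Steady-Glo added 1:1, luminescence (RLU) read. IC50 from four-parameter Hill regression, derived only where inhibition exceeded 90%. Means of at least three independent experiments.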

[2] = system: Leishmania donovani; assay: Antileishmanial activity against Leishmania donovani MHOM/IN/80/DD8 promastigote forms harboring luciferase gene at 25 uM after 72 hrs by Steady-Glo reagent based luminescence assay relative to control; settings: MHOM/IN/80/DD8, 72 h, read-out: GI; in short: as §1
[3] = system: Leishmania donovani; assay: Antileishmanial activity against Leishmania donovani MHOM/IN/80/DD8 amastigote forms harboring luciferase gene infected in mouse J774 cells at 50 uM after 72 hrs by Steady-Glo reagent based luminescence assay relative to control; settings: for inhibition of growth at 50 µM: MHOM/IN/80/DD8, J774, 72 h, read-out: GI
In short: (§2)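 Stationary-phase luciferase-expressing Dd8 promastigotes infected into J774 macrophages (4×10^4/mL seeded, 24 h, 37 °C, 5% CO2) at 1:8 macrophage:parasite for 24 h. Non-internalised parasites washed off. Compounds added at 50 and 25 µM in RPMI/10% FBS for 72 h. Lysis with Steady-Glo luciferin reagent plus PBS, luminescence read. Inhibition relative to untreated infected controls.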

[4] = system: Leishmania donovani; assay: Antileishmanial activity against Leishmania donovani MHOM/IN/80/DD8 amastigote forms harboring luciferase gene infected in mouse J774 cells at 25 uM after 72 hrs by Steady-Glo reagent based luminescence assay relative to control; settings: for inhibition of growth at 25 µM: MHOM/IN/80/DD8, J774, 72 h, read-out: GI; in short: as §2

| Compound | inhibition of growth at 50 µM [1] [%] | inhibition of growth at 25 µM [2] [%] | inhibition of growth at 50 µM [3] [%] | inhibition of growth at 25 µM [4] [%] | growth inhibition (GI) [3] | growth inhibition (GI) [4] |
| --- | --- | --- | --- | --- | --- | --- |
| COc1cc(C2C3=C(CC(C)(C)CC3=O)Nc3c2c(-c2c[nH]c4ccccc24)nn3-c2ccc(Cl)cc2)cc(OC)c1OC (stereo unspecified) | 86.7 | 79.3 | 28.2 | 23.6 | – | – |
| O=C1C2=C(Nc3c(c(-c4c[nH]c5ccccc45)nn3-c3ccc(Cl)cc3)C2c2cccs2)c2ccccc21 (stereo unspecified) | 69.2 | 65.3 | – | – | inactive | inactive |
| CC1(C)CC(=O)c2c(nc3c(c(-c4c[nH]c5ccccc45)nn3-c3ccc(Cl)cc3)c2-c2ccc(Cl)cc2)C1 | 67.4 | 56.7 | – | – | inactive | inactive |
| COc1ccc(-c2c3c(nc4c2c(-c2c[nH]c5ccccc25)nn4-c2ccc(Cl)cc2)-c2ccccc2C3=O)cc1 | 33.4 | 27.5 | – | – | inactive | inactive |
| COc1ccc(C2C3=C(CC(C)(C)CC3=O)Nc3c2c(-c2c[nH]c4ccccc24)nn3-c2ccc(Cl)c(Cl)c2)cc1OC (stereo unspecified) | 59.5 | 52.3 | – | – | inactive | inactive |
| CC1(C)CC(=O)C2=C(C1)Nc1c(c(-c3c[nH]c4ccccc34)nn1-c1ccc(F)cc1)C2c1ccc(Cl)cc1 (stereo unspecified) | 65.3 | 54.3 | – | – | inactive | inactive |
| CC1(C)CC(=O)c2c(nc3c(c(-c4c[nH]c5ccccc45)nn3-c3ccc(F)cc3)c2-c2ccc(Cl)cc2)C1 | 68.6 | 61.3 | – | – | inactive | inactive |
| COc1cc(-c2c3c(nc4c2c(-c2c[nH]c5ccccc25)nn4-c2ccc(Cl)cc2)CCC3=O)cc(OC)c1OC | 72.3 | 66.8 | – | – | inactive | inactive |
| O=C1C2=C(Nc3c(c(-c4c[nH]c5ccccc45)nn3-c3ccc(F)cc3)C2c2ccc(Cl)cc2)c2ccccc21 (stereo unspecified) | 68.3 | 54.2 | – | – | inactive | inactive |
| CC1(C)CC(=O)c2c(nc3c(c(-c4c[nH]c5ccccc45)nn3-c3ccc(F)cc3)c2-c2ccc(Cl)cc2Cl)C1 | 48.4 | 44.6 | – | – | inactive | inactive |
| COc1ccc(C2C3=C(Nc4c2c(-c2c[nH]c5ccccc25)nn4-c2ccc(Cl)cc2)c2ccccc2C3=O)c(OC)c1OC (stereo unspecified) | 67.4 | 64.2 | – | – | inactive | inactive |
| COc1ccc(OC)c(-c2c3c(nc4c2c(-c2c[nH]c5ccccc25)nn4-c2ccc(F)cc2)CC(C)(C)CC3=O)c1 | 90.3 | 84.1 | 27.9 | 22.4 | – | – |
| COc1ccc(-c2c3c(nc4c2c(-c2c[nH]c5ccccc25)nn4-c2ccc(Cl)cc2)-c2ccccc2C3=O)c(OC)c1OC | 63.4 | 52.6 | – | – | inactive | inactive |
| COc1ccc(OC)c(-c2c3c(nc4c2c(-c2c[nH]c5ccccc25)nn4-c2ccc(F)cc2)-c2ccccc2C3=O)c1 | 58.3 | 49.8 | – | – | inactive | inactive |
| COc1ccc(-c2c3c(nc4c2c(-c2c[nH]c5ccccc25)nn4-c2ccc(Cl)cc2)CC(C)(C)CC3=O)c(OC)c1OC | 54.3 | 40.2 | – | – | inactive | inactive |
| COc1ccc(OC)c(-c2c3c(nc4c2c(-c2c[nH]c5ccccc25)nn4-c2ccc(Cl)c(Cl)c2)CC(C)(C)CC3=O)c1 | 51.8 | 41.3 | 41.3 | 24.6 | – | – |
| COc1ccc(OC)c(C2C3=C(CCC3=O)Nc3c2c(-c2c[nH]c4ccccc24)nn3-c2ccc(Cl)cc2)c1 (stereo unspecified) | 93.2 | 85.5 | 42.6 | 37.3 | – | – |
| COc1ccc(-c2c3c(nc4c2c(-c2c[nH]c5ccccc25)nn4-c2ccc(Cl)c(Cl)c2)CCC3=O)cc1OC | 81.1 | 52.4 | 34.3 | 20.8 | – | – |
| CC1(C)CC(=O)c2c(nc3c(c(-c4c[nH]c5ccccc45)nn3-c3ccc(Cl)cc3)c2-c2ccc(Cl)cc2Cl)C1 | 40.6 | 35.7 | – | – | inactive | inactive |
| COc1cc(C2C3=C(CCC3=O)Nc3c2c(-c2c[nH]c4ccccc24)nn3-c2ccc(Cl)cc2)cc(OC)c1O (stereo unspecified) | 89.6 | 79.1 | 30.7 | 25.2 | – | – |
| COc1ccc(OC)c(-c2c3c(nc4c2c(-c2c[nH]c5ccccc25)nn4-c2ccc(Cl)cc2)-c2ccccc2C3=O)c1 | 53.6 | 44.6 | – | – | inactive | inactive |
| O=C1C2=C(Nc3c(c(-c4c[nH]c5ccccc45)nn3-c3ccc(Cl)cc3)C2c2ccc(Cl)cc2)c2ccccc21 (stereo unspecified) | 62.4 | 49.1 | – | – | inactive | inactive |
| COc1ccc(-c2c3c(nc4c2c(-c2c[nH]c5ccccc25)nn4-c2ccc(Cl)c(Cl)c2)CC(C)(C)CC3=O)cc1OC | 74.1 | 59.4 | – | – | inactive | inactive |
| CC1(C)CC(=O)C2=C(C1)Nc1c(c(-c3c[nH]c4ccccc34)nn1-c1ccc(Cl)cc1)C2c1ccc(Cl)cc1 (stereo unspecified) | 65.4 | 62.5 | – | – | inactive | inactive |
| COc1ccc(OC)c(-c2c3c(nc4c2c(-c2c[nH]c5ccccc25)nn4-c2ccc(Cl)cc2)CCC3=O)c1 | 67.2 | 61.2 | – | – | inactive | inactive |
| COc1cc(C2C3=C(CCC3=O)Nc3c2c(-c2c[nH]c4ccccc24)nn3-c2ccc(F)cc2)cc(OC)c1O (stereo unspecified) | 66.9 | 56.5 | – | – | inactive | inactive |
| COc1ccc(OC)c(-c2c3c(nc4c2c(-c2c[nH]c5ccccc25)nn4-c2ccc(Cl)cc2)CC(C)(C)CC3=O)c1 | 69.6 | 50.7 | – | – | inactive | inactive |
| COc1cc(-c2c3c(nc4c2c(-c2c[nH]c5ccccc25)nn4-c2ccc(Cl)cc2)-c2ccccc2C3=O)cc(OC)c1OC | 41.1 | 28.3 | – | – | inactive | inactive |
| COc1cc(-c2c3c(nc4c2c(-c2c[nH]c5ccccc25)nn4-c2ccc(Cl)cc2)CC(C)(C)CC3=O)cc(OC)c1OC | 68.6 | 59.1 | – | – | inactive | inactive |
